Experimental data from ChEMBL document CHEMBL4673214, “Synthesis and antibacterial bioactivities of cationic deacetyl linezolid amphiphiles” (Eur J Med Chem, 2018).

Key:
Enterococcus faecalis = experiment: Antibacterial activity against Enterococcus faecalis ATCC 29212 assessed as reduction in bacterial growth incubated 16 to 20 hrs by CLSI-based broth microdilution method; type: functional; conditions: time 16-20 hrs
Method in brief: (§1)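 Broth microdilution following CLSI, in cation-adjusted Mueller-Hinton broth. Inoculum from a 4-6 h culture (~10^8 CFU/mL), diluted to ~10^6 CFU/mL. Water stocks were serially diluted in MHB (256 to 0.5 µg/mL) and mixed 1:1 with the inoculum. Plates ran 16-20 h at 37 °C. MIC was read visually. Each concentration was tested in duplicate, and the experiment was repeated at least twice.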

Salmonella enterica = experiment: Antibacterial activity against Salmonella enterica ATCC 8387 assessed as reduction in bacterial growth incubated for 16 to 20 hrs by CLSI-based broth microdilution method; type: functional; conditions: time 16-20 hrs; method in brief: as §1
Staphylococcus aureus [1] = experiment: Antibacterial activity against Staphylococcus aureus ATCC 29213 assessed as reduction in bacterial growth incubated for 16 to 20 hrs by CLSI-based broth microdilution method; type: functional; conditions: time 16-20 hrs; method in brief: as §1
Escherichia coli = experiment: Antibacterial activity against Escherichia coli ATCC 25922 assessed as reduction in bacterial growth incubated 16 to 20 hrs by CLSI-based broth microdilution method; type: functional; conditions: time 16-20 hrs; method in brief: as §1
[2] = Solubility of the compound in water at room temperature; type: physicochemical; conditions: buffer
Enterobacteriaceae [3] = experiment: Antibacterial activity against NDM1 producing carbapenem-resistant Enterobacteriaceae clinical isolate 5 assessed as reduction in bacterial growth incubated for 16 to 20 hrs by CLSI-based broth microdilution method; type: functional; conditions: time 16-20 hrs
Method in brief: (§2)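 Clinical isolates tested by broth microdilution in cation-adjusted Mueller-Hinton broth. Cultures grown 4-6 h (~10^8 CFU/mL) were diluted to ~10^6 CFU/mL and mixed 1:1 with compound serial dilutions made from 256 down to 0.5 µg/mL (pre-mixing). Plates held at 37 °C for 16-20 h, then read for growth. Each concentration run in duplicate, whole experiment at least twice.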

Klebsiella pneumoniae [4] = experiment: Antibacterial activity against carbapenem-resistant Klebsiella pneumoniae clinical isolate 3 assessed as reduction in bacterial growth incubated for 16 to 20 hrs by CLSI-based broth microdilution method; type: functional; conditions: time 16-20 hrs; method in brief: as §2
Staphylococcus aureus [5] = experiment: Antibacterial activity against methicillin-resistant Staphylococcus aureus clinical isolate 5 assessed as reduction in bacterial growth incubated for 16 to 20 hrs by CLSI-based broth microdilution method; type: functional; conditions: time 16-20 hrs; method in brief: as §2
Klebsiella pneumoniae [6] = experiment: Antibacterial activity against carbapenem-resistant Klebsiella pneumoniae clinical isolate 2 assessed as reduction in bacterial growth incubated for 16 to 20 hrs by CLSI-based broth microdilution method; type: functional; conditions: time 16-20 hrs; method in brief: as §2
Enterobacteriaceae [7] = experiment: Antibacterial activity against NDM1 producing carbapenem-resistant Enterobacteriaceae clinical isolate 1 assessed as reduction in bacterial growth incubated for 16 to 20 hrs by CLSI-based broth microdilution method; type: functional; conditions: time 16-20 hrs; method in brief: as §2
Staphylococcus aureus [8] = experiment: Antibacterial activity against methicillin-resistant Staphylococcus aureus clinical isolate 3 assessed as reduction in bacterial growth incubated for 16 to 20 hrs by CLSI-based broth microdilution method; type: functional; conditions: time 16-20 hrs; method in brief: as §2
Staphylococcus aureus [9] = experiment: Antibacterial activity against methicillin-resistant Staphylococcus aureus clinical isolate 10 assessed as reduction in bacterial growth incubated for 16 to 20 hrs by CLSI-based broth microdilution method; type: functional; conditions: time 16-20 hrs; method in brief: as §2
Enterobacteriaceae [10] = experiment: Antibacterial activity against NDM1 producing carbapenem-resistant Enterobacteriaceae clinical isolate 9 assessed as reduction in bacterial growth incubated for 16 to 20 hrs by CLSI-based broth microdilution method; type: functional; conditions: time 16-20 hrs; method in brief: as §2
Klebsiella pneumoniae [11] = experiment: Antibacterial activity against carbapenem-resistant Klebsiella pneumoniae clinical isolate 10 assessed as reduction in bacterial growth incubated for 16 to 20 hrs by CLSI-based broth microdilution method; type: functional; conditions: time 16-20 hrs; method in brief: as §2
Enterobacteriaceae [12] = experiment: Antibacterial activity against NDM1 producing carbapenem-resistant Enterobacteriaceae clinical isolate 8 assessed as reduction in bacterial growth incubated for 16 to 20 hrs by CLSI-based broth microdilution method; type: functional; conditions: time 16-20 hrs; method in brief: as §2
Staphylococcus aureus [13] = experiment: Antibacterial activity against methicillin-resistant Staphylococcus aureus clinical isolate 6 assessed as reduction in bacterial growth incubated for 16 to 20 hrs by CLSI-based broth microdilution method; type: functional; conditions: time 16-20 hrs; method in brief: as §2
Klebsiella pneumoniae [14] = experiment: Antibacterial activity against carbapenem-resistant Klebsiella pneumoniae clinical isolate 9 assessed as reduction in bacterial growth incubated for 16 to 20 hrs by CLSI-based broth microdilution method; type: functional; conditions: time 16-20 hrs; method in brief: as §2
Klebsiella pneumoniae [15] = experiment: Antibacterial activity against carbapenem-resistant Klebsiella pneumoniae clinical isolate 8 assessed as reduction in bacterial growth incubated for 16 to 20 hrs by CLSI-based broth microdilution method; type: functional; conditions: time 16-20 hrs; method in brief: as §2
Staphylococcus aureus [16] = experiment: Antibacterial activity against methicillin-resistant Staphylococcus aureus clinical isolate 1 assessed as reduction in bacterial growth incubated for 16 to 20 hrs by CLSI-based broth microdilution method; type: functional; conditions: time 16-20 hrs; method in brief: as §2
Klebsiella pneumoniae [17] = experiment: Antibacterial activity against carbapenem-resistant Klebsiella pneumoniae clinical isolate 7 assessed as reduction in bacterial growth incubated for 16 to 20 hrs by CLSI-based broth microdilution method; type: functional; conditions: time 16-20 hrs; method in brief: as §2
Enterobacteriaceae [18] = experiment: Antibacterial activity against NDM1 producing carbapenem-resistant Enterobacteriaceae clinical isolate 10 assessed as reduction in bacterial growth incubated for 16 to 20 hrs by CLSI-based broth microdilution method; type: functional; conditions: time 16-20 hrs; method in brief: as §2
Klebsiella pneumoniae [19] = experiment: Antibacterial activity against carbapenem-resistant Klebsiella pneumoniae clinical isolate 1 assessed as reduction in bacterial growth incubated for 16 to 20 hrs by CLSI-based broth microdilution method; type: functional; conditions: time 16-20 hrs; method in brief: as §2
Staphylococcus aureus [20] = experiment: Antibacterial activity against methicillin-resistant Staphylococcus aureus clinical isolate 2 assessed as reduction in bacterial growth incubated for 16 to 20 hrs by CLSI-based broth microdilution method; type: functional; conditions: time 16-20 hrs; method in brief: as §2
Staphylococcus aureus [21] = experiment: Antibacterial activity against methicillin-resistant Staphylococcus aureus clinical isolate 7 assessed as reduction in bacterial growth incubated for 16 to 20 hrs by CLSI-based broth microdilution method; type: functional; conditions: time 16-20 hrs; method in brief: as §2
Enterobacteriaceae [22] = experiment: Antibacterial activity against NDM1 producing carbapenem-resistant Enterobacteriaceae clinical isolate 3 assessed as reduction in bacterial growth incubated for 16 to 20 hrs by CLSI-based broth microdilution method; type: functional; conditions: time 16-20 hrs; method in brief: as §2
Klebsiella pneumoniae [23] = experiment: Antibacterial activity against carbapenem-resistant Klebsiella pneumoniae clinical isolate 6 assessed as reduction in bacterial growth incubated for 16 to 20 hrs by CLSI-based broth microdilution method; type: functional; conditions: time 16-20 hrs; method in brief: as §2
Staphylococcus aureus [24] = experiment: Antibacterial activity against methicillin-resistant Staphylococcus aureus clinical isolate 4 assessed as reduction in bacterial growth incubated for 16 to 20 hrs by CLSI-based broth microdilution method; type: functional; conditions: time 16-20 hrs; method in brief: as §2
Enterobacteriaceae [25] = experiment: Antibacterial activity against NDM1 producing carbapenem-resistant Enterobacteriaceae clinical isolate 2 assessed as reduction in bacterial growth incubated for 16 to 20 hrs by CLSI-based broth microdilution method; type: functional; conditions: time 16-20 hrs; method in brief: as §2
Enterobacteriaceae [26] = experiment: Antibacterial activity against NDM1 producing carbapenem-resistant Enterobacteriaceae clinical isolate 7 assessed as reduction in bacterial growth incubated for 16 to 20 hrs by CLSI-based broth microdilution method; type: functional; conditions: time 16-20 hrs; method in brief: as §2
Enterobacteriaceae [27] = experiment: Antibacterial activity against NDM1 producing carbapenem-resistant Enterobacteriaceae clinical isolate 4 assessed as reduction in bacterial growth incubated for 16 to 20 hrs by CLSI-based broth microdilution method; type: functional; conditions: time 16-20 hrs; method in brief: as §2
Enterobacteriaceae [28] = experiment: Antibacterial activity against NDM1 producing carbapenem-resistant Enterobacteriaceae clinical isolate 6 assessed as reduction in bacterial growth incubated for 16 to 20 hrs by CLSI-based broth microdilution method; type: functional; conditions: time 16-20 hrs; method in brief: as §2
Staphylococcus aureus [29] = experiment: Antibacterial activity against methicillin-resistant Staphylococcus aureus clinical isolate 9 assessed as reduction in bacterial growth incubated for 16 to 20 hrs by CLSI-based broth microdilution method; type: functional; conditions: time 16-20 hrs; method in brief: as §2
Klebsiella pneumoniae [30] = experiment: Antibacterial activity against carbapenem-resistant Klebsiella pneumoniae clinical isolate 5 assessed as reduction in bacterial growth incubated for 16 to 20 hrs by CLSI-based broth microdilution method; type: functional; conditions: time 16-20 hrs; method in brief: as §2
Staphylococcus aureus [31] = experiment: Antibacterial activity against methicillin-resistant Staphylococcus aureus clinical isolate 8 assessed as reduction in bacterial growth incubated for 16 to 20 hrs by CLSI-based broth microdilution method; type: functional; conditions: time 16-20 hrs; method in brief: as §2
Klebsiella pneumoniae [32] = experiment: Antibacterial activity against carbapenem-resistant Klebsiella pneumoniae clinical isolate 4 assessed as reduction in bacterial growth incubated for 16 to 20 hrs by CLSI-based broth microdilution method; type: functional; conditions: time 16-20 hrs; method in brief: as §2

Which results are given for `CCCCCCCN(C[C@H]1CN(c2ccc(N3CCOCC3)c(F)c2)C(=O)O1)C(=O)[C@@H](N)CCCCN.Cl.Cl`?
MIC (Enterococcus faecalis): 128 µg/mL; MIC (Salmonella enterica): > 128 µg/mL; MIC (Staphylococcus aureus [1]): 128 µg/mL; MIC (Escherichia coli): > 128 µg/mL; solubility [2]: Soluble

Which results are given for `CCCCCCCCC[N+](C)(C)CC(=O)NC[C@H]1CN(c2ccc(N3CCOCC3)c(F)c2)C(=O)O1.[Cl-]`?
MIC (Enterococcus faecalis): 16 µg/mL; MIC (Salmonella enterica): 32 µg/mL; MIC (Staphylococcus aureus [1]): 8 µg/mL; MIC (Escherichia coli): 32 µg/mL; solubility [2]: Soluble

For `CCCCCCCC[N+](C)(C)CC(=O)NC[C@H]1CN(c2ccc(N3CCOCC3)c(F)c2)C(=O)O1.[Cl-]`, which MIC (Enterococcus faecalis) is on record?
Its MIC is 64 µg/mL.

What about the MIC (Salmonella enterica) of the same compound?
The MIC was 128 µg/mL.

And the MIC (Staphylococcus aureus [1])?
Its MIC is 128 µg/mL.

What about the MIC (Escherichia coli) of the same compound?
Its MIC is 128 µg/mL.

What about the solubility [2] of the same compound?
Its solubility is “Soluble”.

With `CCCC[N+](C)(C)CC(=O)NC[C@H]1CN(c2ccc(N3CCOCC3)c(F)c2)C(=O)O1.[Cl-]` as the compound, how does the MIC (Enterococcus faecalis) read?
Its MIC is over 128 µg/mL.

What about the MIC (Salmonella enterica) of the same compound?
The MIC was over 128 µg/mL.

And the MIC (Staphylococcus aureus [1])?
Its MIC is over 128 µg/mL.

What about the MIC (Escherichia coli) of the same compound?
Its MIC is over 128 µg/mL.

And the solubility [2]?
The solubility was “Soluble”.

What does the source list for `CCCCCCCCCN(C[C@H]1CN(c2ccc(N3CCOCC3)c(F)c2)C(=O)O1)C(=O)[C@@H](N)CCCCN.Cl.Cl`?
MIC (Enterococcus faecalis): 16 µg/mL; MIC (Salmonella enterica): 64 µg/mL; MIC (Staphylococcus aureus [1]): 16 µg/mL; MIC (Escherichia coli): 64 µg/mL; solubility [2]: Soluble

Which results are given for `CCCCCCCCCCCN(C[C@H]1CN(c2ccc(N3CCOCC3)c(F)c2)C(=O)O1)C(=O)[C@@H](N)CCCN=C(N)N.Cl.Cl.Cl`?
MIC (Enterobacteriaceae [3]): 16 µg/mL; MIC (Enterococcus faecalis): 8 µg/mL; MIC (Klebsiella pneumoniae [4]): 8 µg/mL; MIC (Salmonella enterica): 8 µg/mL; MIC (Staphylococcus aureus [5]): 8 µg/mL; MIC (Klebsiella pneumoniae [6]): 16 µg/mL; MIC (Enterobacteriaceae [7]): > 64 µg/mL; MIC (Staphylococcus aureus [8]): 4 µg/mL; MIC (Staphylococcus aureus [9]): 4 µg/mL; MIC (Enterobacteriaceae [10]): 16 µg/mL; MIC (Klebsiella pneumoniae [11]): 16 µg/mL; MIC (Enterobacteriaceae [12]): 16 µg/mL; MIC (Staphylococcus aureus [13]): 4 µg/mL; MIC (Klebsiella pneumoniae [14]): 8 µg/mL; MIC (Klebsiella pneumoniae [15]): 8 µg/mL; MIC (Staphylococcus aureus [16]): 2 µg/mL; MIC (Klebsiella pneumoniae [17]): 32 µg/mL; MIC (Enterobacteriaceae [18]): 8 µg/mL; MIC (Klebsiella pneumoniae [19]): 16 µg/mL; MIC (Staphylococcus aureus [20]): 8 µg/mL; MIC (Staphylococcus aureus [1]): 4 µg/mL; MIC (Escherichia coli): 8 µg/mL; MIC (Staphylococcus aureus [21]): 4 µg/mL; MIC (Enterobacteriaceae [22]): 16 µg/mL; MIC (Klebsiella pneumoniae [23]): 16 µg/mL; MIC (Staphylococcus aureus [24]): 4 µg/mL; MIC (Enterobacteriaceae [25]): > 64 µg/mL; MIC (Enterobacteriaceae [26]): 16 µg/mL; MIC (Enterobacteriaceae [27]): 64 µg/mL; MIC (Enterobacteriaceae [28]): 16 µg/mL; MIC (Staphylococcus aureus [29]): 4 µg/mL; MIC (Klebsiella pneumoniae [30]): 16 µg/mL; solubility [2]: Soluble; MIC (Staphylococcus aureus [31]): 4 µg/mL; MIC (Klebsiella pneumoniae [32]): 8 µg/mL

With `CCCCCCCCN(C[C@H]1CN(c2ccc(N3CCOCC3)c(F)c2)C(=O)O1)C(=O)[C@@H](N)CCCN=C(N)N.Cl.Cl.Cl` as the compound, how does the MIC (Enterococcus faecalis) read?
Its MIC is 32 µg/mL.

And the MIC (Salmonella enterica)?
The MIC was over 128 µg/mL.

What about the MIC (Staphylococcus aureus [1]) of the same compound?
Its MIC is 16 µg/mL.

What about the MIC (Escherichia coli) of the same compound?
The MIC was over 128 µg/mL.

What about the solubility [2] of the same compound?
The solubility was “Soluble”.
